Screening data deposited in PubChem BioAssay by Johns Hopkins Ion Channel Center.
TRPC6 inh – blocks the mouse TRPC6 cation channel; Q61143; HEK293-TRPC6, membrane potential dye, ACh-evoked depolarization; active compounds read low; B-score at 10 µM; actives 1.1% (n = 310,000); AID 2553;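 active = B-score under library mean minus 3 SD, initial fluorescence not abnormally high, positive integrated signal ratio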;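 note: B-score derived from integrated fluorescence ratio over the kinetic read; more negative B-score means stronger inhibition of depolarization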
TRPC4 agonist – activators of mouse TRPC4 channel. Q9QUQ5. B-score at 10 µM. actives 0.49% (n = 310,000). HEK293 TRPC4beta/mu-opioid, Fluo4 calcium fluorescence; active compounds read high;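 active = B-score above 5 SD of library B-scores, and initial fluorescence ratio not above library mean plus 5 SD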;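 note: positive B-score marks a calcium rise read as TRPC4 activation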
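Assay system: HEK293 stable line with TRPC4beta plus mu-opioid receptor. Times: dye 45 min RT, read 110 s. Measured by: kinetic Fluo4 calcium fluorescence. Measure: B score of integrated ratio. Controls: assay buffer as low control, maximal DAMGO as high control.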
TRPC4 PAM – TRPC4 (mouse) allosteric potentiation; actives 0.42% (n = 310,000); Q9QUQ5; AID 2227; HEK293 TRPC4beta/mu-opioid, DAMGO EC20, Fluo-4 Ca2+ flux; active compounds read high; B-score at 10 µM;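 active = B-score of calcium response area above 5 SD of library B-scores, with initial fluorescence ratio within 5 SD of library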;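 note: B-score of integrated fluorescence ratio over time as area under calcium response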
TRPC6 activator – activates the mouse TRPC6 cation channel; Q61143; HEK293-TRPC6 membrane potential dye fluorescence; active compounds read high; B-score at 10 µM; actives 0.13% (n = 310,000);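 active = B-score of the integrated fluorescence ratio above library mean plus 3 SD, and starting fluorescence ratio within library mean plus 5 SD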;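 note: higher score means more depolarization so channel activation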
TRPC4 block – TRPC4 (mouse) channel inhibition; Q9QUQ5; HEK293 TRPC4beta/mu-opioid, DAMGO-evoked Fluo4 calcium flux; active compounds read low; B-score at 10 µM; actives 0.39% (n = 300,000);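 active = B-score over 3 SD under the library average, no early fluorescence shift, positive overall ratio signal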
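Assay system: TRPC4beta/mu-opioid receptor HEK293 cell line; compound dosing: single concentration per test compound; detection: Fluo4 Ca2+ flux fluorescence; evaluation: per-well B score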
Starred values were filed as active, the others as inactive; i = inactive. An excerpt weighted towards active compounds, which were near 2.3% of everything screened.

SMILES	TRPC6 inh	TRPC4 agonist	TRPC4 PAM	TRPC6 activator	TRPC4 block
CC1CCCN(CC(=O)Nc2ccc(S(=O)(=O)N3CCCC3)cc2)C1 (configuration not stated)	i	i	i	i	i
O=c1c2ccccc2oc2ccc(NCCCN3CCOCC3)cc12	i	i	i	i	i
Cc1ccc(Nc2nc(N)c([N+](=O)[O-])c(N3CCOCC3)n2)cc1	i	i	i	i	i
CC1=C(C(=O)N2CCCC(N3CCN(c4cccc(C(F)(F)F)c4)CC3)C2)OCCO1 (configuration not stated)	i	i	i	i	i
O=C(Nc1ccc(Oc2ccccc2)nc1)C1CCCCN1Cc1ccc(OCCO)cc1 (configuration not stated)	i	i	i	i	i
N#C/C(N)=C(/C#N)N=Cc1cccc(Cl)c1	i	i	11*	i	i
CCc1cccc(CC)c1NC(=S)NCC(c1cccnc1)N(C)C (configuration not stated)	i	79*	i	i	i
CCn1c2ccccc2c2cc(/C=N/NC(=O)c3cc(O)cc(O)c3)ccc21	i	i	i	i	-6*
C=CC#CC[N+]1(CC#Cc2ccccc2)CCOCC1	i	i	i	i	i
CN(C)CCCN(C(=O)c1ccc([N+](=O)[O-])o1)c1nc2cc3c(cc2s1)OCO3	i	i	i	i	i
COc1ccc(OCC(O)Cn2c(=N)n(Cc3ccccc3)c3ccccc32)cc1 (configuration not stated)	i	i	i	i	i
COc1ccccc1N1CCN(C2CCCN(C(=O)c3oc(C)cc3C)C2)CC1 (configuration not stated)	i	54*	i	i	i
CC(=O)c1cccc(Nc2c3c(nc4ccccc24)CCC3)c1	i	i	i	i	i
CCCN(CCC)CCCNC(=O)c1cc2c(=O)[nH]c3ccccc3c2s1	i	80*	i	i	i
COc1ccc(CN2C(=O)c3ccc(C(=O)O)cc3C2=O)cc1	i	i	i	i	i
COc1ccc(Nc2ncnc3ccccc23)cc1	i	i	i	i	i
Cc1c(C)n(Cc2ccccc2)c2ccc(C(=O)NCCN3CCOCC3)cc12	i	i	i	i	i
COCc1c(C#N)c(NCCc2ccccc2)nc(C)c1[N+](=O)[O-]	i	i	i	i	i
Cc1nc2nc(-c3ccc(Cl)cc3)nn2c(C)c1Cl	i	i	i	i	i
Cc1oc(-c2ccc(Cl)cc2)nc1CSCC(=O)NC1CCN(Cc2ccccc2)CC1	i	i	12*	i	i
O=C(NCCCN1CCCC1=O)c1ccc(CNS(=O)(=O)c2ccc(F)cc2)cc1	i	i	37*	i	i
CN1CCN(CCCNC(=O)CN2C(=O)COc3ccccc32)CC1	i	i	i	i	-6*
CCSc1nc2c(c(=O)n1Cc1ccccc1)SC(C)C2 (configuration not stated)	i	i	i	i	-6*
Clc1ccc(C[n+]2cc(-c3ccccc3)n3c2CCC3)cc1Cl	i	i	i	i	-6*
COc1cc(NC(=O)CN2C(=O)COc3ccc(S(=O)(=O)N4CCCC4)cc32)cc(OC)c1	i	i	i	i	i
SMILES	TRPC6 inh	TRPC4 agonist	TRPC4 PAM	TRPC6 activator	TRPC4 block
CC1(C)CC(NC(=O)c2cc(COc3cccc(C(F)(F)F)c3)on2)CCO1 (configuration not stated)	i	i	i	i	-6*
CCc1ccccc1OCCCCCNCCO	i	i	11*	i	i
O=C(COC(=O)c1ccccc1C(=O)c1ccc(Cl)cc1)NCCc1ccccc1	i	i	14*	i	i
CCOC(=O)c1c(NC(=O)COC(=O)c2ccc(O)cc2)sc(C(=O)N(C)C)c1C	i	i	i	i	i
CCOC(=O)C1CCCN(CC(=O)c2ccc(F)cc2)C1 (configuration not stated)	i	81*	i	i	i
CCC(=O)N1CCN(c2ccccc2NC(=O)c2cccs2)CC1	i	i	i	i	i
COc1ccc(C(=O)NNC(=O)CN2CCC(n3nnc4cc(C)ccc43)CC2)cc1	i	i	16*	i	i
COc1ccc(C(CNC(=O)c2cccc(NS(=O)(=O)c3ccccc3)c2)N(C)C)cc1 (configuration not stated)	i	53*	i	i	-6*
CCN(CC#CCC(O)(c1ccccc1)c1ccccc1)C(C)C	i	i	i	i	i
CCCCCc1nnc(NC(=O)CN2C(=O)C3CCCCC3C2=O)s1 (configuration not stated)	i	i	i	i	i
O=[N+]([O-])c1ccc(N2CCCC2)nc1N1CCCC1	i	144*	i	i	i
Cc1ccc(C(CNS(=O)(=O)c2ccc([N+](=O)[O-])cc2)N2CCN(C)CC2)cc1 (configuration not stated)	i	i	i	i	-6*
O=c1oc2ccccc2nc1/C=C(\O)c1ccccc1	i	i	i	i	i
O=C(CC12CC3CC(CC(C3)C1)C2)NC(=S)N1CCCCC1	i	i	i	i	i
COc1ccc(C(=O)C2CCCN(Cc3c(C)[nH]c4ccccc34)C2)c(OC)c1 (configuration not stated)	-5*	i	i	i	i
NC(N)=NN=C1CCCCCCCCCCC1	i	49*	i	i	i
Cc1cccc(C)c1NC(=S)NCCc1ccccn1	i	i	i	i	i
CC(C)C(=O)N1CCN(c2ccccc2NC(=O)c2ccco2)CC1	i	i	i	i	-10*
Cn1c(C(=O)N2CCN(c3ccc(F)cc3)CC2)cc2ccccc21	i	i	i	i	i
Oc1c(Br)cc(Br)cc1C=Nc1ccc2[nH]ncc2c1	i	i	i	i	-7*
CSc1ncccc1C(=O)NCCc1ccc(S(N)(=O)=O)cc1	i	i	i	i	i
CCN(Cc1ccccc1)c1ccc(/C=N/N=C(N)N)cc1	i	145*	i	i	i
CN(C)CCC1Sc2ccccc2Oc2ccccc21 (configuration not stated)	i	i	i	i	-6*
N#Cc1ccc(N2CCCNCC2)nc1	i	44*	i	i	i
